# Measurements from different studies.
# Compare with care: the assays were run in different laboratories.
# Cell line: DU-145
# Effect on: cell growth or viability
Structure (SMILES),test,setting,IC50 [µM]
Cc1ccc(S(=O)(=O)N(C)CC(=O)N(Cc2ccc(C3CCCCC3)cc2)c2ccc(C(=O)O)c(O)c2)cc1,,,37.2
O=C1NC(c2ccccc2)(c2ccccc2)C(=O)N1Cc1cn(-c2c3ccccc3nc3ccccc23)nn1,MTT,,79.3
COc1cccc2c1C(=O)c1c(O)c3c(c(O)c1C2=O)C[C@@](O)(C(=O)CO)C[C@@H]3O[C@H]1C[C@H](N)[C@H](O)[C@H](C)O1,resazurin,72 h,0.095
COC1=CC(=O)N(C(=O)[C@@H](CCC(Cl)(Cl)Cl)NC(=O)C(C)(C)C)[C@@H]1CCC(Cl)(Cl)Cl,resazurin,72 h,20
COc1cc(C2Oc3cc([C@H]4Oc5cc(O)cc(O)c5C(=O)[C@@H]4O)ccc3OC2CO)ccc1O (stereo partly shown),CCK-8,72 h,21.9
Cc1ccccc1-c1ccc(Cn2cccc(O)c2=S)cc1,MTS,,13.6
C[C@@H]1C[C@@H](c2cccc(Cl)c2)c2c(cc3ccccn23)C(=O)O1 (racemic),resazurin,72 h,> 100
CC(C)C[C@H](NC(=O)[C@H](Cc1ccccc1)NC(=O)c1cnccn1)B(O)O,ATP luminescence,,0.017
Oc1ccc(C(c2c[nH]c3ccccc23)c2c[nH]c3ccccc23)cc1,MTT,48 h,48
COc1cc([C@H]2C[C@@H](C)OC(=O)c3cc4ccccn4c32)cc(OC)c1OC (racemic),resazurin,72 h,36.9
Cn1cc(C(c2ccc(C(=O)O)cc2)c2cn(C)c3ccccc23)c2ccccc21,MTT,48 h,> 100
C[C@@H]1C[C@H](c2cccc(F)c2)c2c(cc3ccccn23)C(=O)O1 (racemic),resazurin,72 h,> 100
CC(C)n1cc(C(c2ccc(/C=C/C(=O)O)s2)c2cn(C(C)C)c3ccccc23)c2ccccc21,MTT,48 h,52
C[C@H]1O[C@@H](n2cc(F)c(=O)[nH]c2=O)[C@H](O)[C@@H]1O,CCK-8,48 h,> 50
O=C(O)/C=C/c1ccc(C(c2c[nH]c3ccccc23)c2c[nH]c3ccccc23)s1,MTT,48 h,90
CC(C)C(=O)Nc1ccc([N+](=O)[O-])c(C(F)(F)F)c1,CCK-8,48 h,> 50
O=C(O)/C=C/c1cccc(C(c2c[nH]c3ccccc23)c2c[nH]c3ccccc23)c1,MTT,48 h,> 100
C[C@@H]1C[C@@H](c2ccc3c(c2)OCO3)c2c(cc3ccccn23)C(=O)O1 (racemic),resazurin,72 h,35.7
Cc1ccc2[nH]cc(C(c3ccc(/C=C/C(=O)O)s3)c3c[nH]c4ccc(C)cc34)c2c1,MTT,48 h,> 100
C[C@@H]1C[C@H](c2ccc(Br)cc2)c2c(cc3ccccn23)C(=O)O1 (racemic),resazurin,72 h,34.4
Cn1cc(C(c2cccc(/C=C/C(=O)O)c2)c2cn(C)c3ccccc23)c2ccccc21,MTT,48 h,> 100
O=c1ccn(Cc2cn(-c3c4ccccc4nc4ccccc34)nn2)c(=O)[nH]1,MTT,,59.3
